Source: ChEMBL document CHEMBL1629578, “Structure-activity relationships of antimicrobial and lipoteichoic acid-sequestering properties in polyamine sulfonamides” (Antimicrob Agents Chemother, 2009)
The source made the active and inactive calls. The rule behind the calls is not given here.

How the values were obtained:
HEK293 [1] = assay: Sequestration activity Saccharomyces cerevisiae lipoteichoic acid assessed as inhibition of TLR2-mediated NF-kappaB translocation in HEK293 cells stably transfected TLR2/MD2/CD14/alkaline phosphatase by reporter gene assay; format: cell-based; settings: Staphylococcus aureus, in the assay text read “Staphylococcus aureus” for “Saccharomyces cerevisiae”
In short: (§1)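 HEK-Blue-2 reporter cells (TLR2, MD2, CD14, NF-κB/AP-1-driven secreted alkaline phosphatase) were grown to confluence, then stimulated with LTA purified from S. aureus (n-butanol extraction, delipidated, enzymatically deproteinated) plus graded compound concentrations. sAP was read with a chromogen at 620 nm. Dilutions were run in quadruplicate and experiments repeated three times.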

HEK293 [2] = assay: Neutralizing activity lipopolysaccharide assessed as inhibition of TLR4-mediated NF-kappaB translocation in HEK293 cells stably transfected TLR4/MD2/CD14/alkaline phosphatase by reporter gene assay; format: cell-based
In short: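 HEK-Blue-4 cells (TLR4, MD2, CD14, NF-κB/AP-1-inducible secreted alkaline phosphatase) were grown to confluence and stimulated with E. coli O111:B4 LPS plus graded compound concentrations. Alkaline phosphatase was read with a chromogen at 620 nm. Each dilution was run in quadruplicate and experiments repeated three times.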

Escherichia coli = assay: Antimicrobial activity against Escherichia coli ATCC 9637 at 37 degC by broth microdilution method; format: functional, organism-based
In short: (§2)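 Broth microdilution in non-cation-supplemented Mueller-Hinton broth. Mid-log cultures were adjusted to OD600 0.5, diluted 10-fold and added to equal volumes of 2-fold serially diluted compound. Plates were incubated overnight at 37°C and read at 600 nm. MIC was the lowest concentration giving complete growth inhibition. Triplicate points from a representative experiment.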

HEK293 [3] = assay: Sequestering activity against lipoteichoic acid assessed as inhibition of TLR2-mediated NF-kappaB induction in HEK293 cells stably transfected TLR2/MD2/CD14/alkaline phosphatase by reporter gene assay
HEK293 [4] = assay: Neutralizing activity against saccharomyces cerevisiae lipoteichoic acid assessed as inhibition of TLR2-mediated NF-kappaB induction in HEK293 cells stably transfected TLR2/MD2/CD14/alkaline phosphatase by reporter gene assay; format: cell-based; settings: Staphylococcus aureus, in the assay text read “Staphylococcus aureus” for “Saccharomyces cerevisiae”; in short: as §1
[5] = Aqueous solubility of the compound; format: physicochemical; settings: buffer
Staphylococcus aureus = assay: Antimicrobial activity against Staphylococcus aureus ATCC 13709 at 37 degC by broth microdilution method; format: functional, organism-based; in short: as §2
[6] = (§3) Sequestering activity against saccharomyces cerevisiae lipoteichoic acid assessed as inhibition of TLR2-mediated NF-kappaB induction in HEK293 cells stably transfected TLR2/MD2/CD14/alkaline phosphatase by reporter gene assay; format: cell-based; settings: Staphylococcus aureus, in the assay text read “Staphylococcus aureus” for “saccharomyces cerevisiae”; in short: as §1
HEK293 [7] = assay: as §3; format: cell-based; settings: Staphylococcus aureus, in the assay text read “Staphylococcus aureus” for “Saccharomyces cerevisiae”; in short: as §1

Compound | inhibition (HEK293 [1]) | inhibition (HEK293 [2]) | Activity (Escherichia coli) | inhibition (HEK293 [3]) | inhibition (HEK293 [4]) | solubility [5] | Activity (Staphylococcus aureus) | EC50 [6] [µM] | Activity (HEK293 [7])
CCCCCCCCCCCCS(=O)(=O)NCCCNCCCNCCCCNCCCN | Active | Active | Active | Active |  |  |  |  | 
CCCCCCCCCCS(=O)(=O)NCCCNCCCNCCCCCCNCCCNCCCNS(=O)(=O)CCCCCCCCCC.Cl |  |  | inactive |  | inactive | Insoluble | Active | 60 | 
CCCCCCCCCCCCS(=O)(=O)NCCCNCCCNCCCCCCNCCCNCCCNS(=O)(=O)CCCCCCCCCCCC.Cl |  |  |  |  | inactive | Insoluble | Active | 60 | 
CCCCCCCCCCCCCCCCCCS(=O)(=O)NCCCNCCCNCCCCNCCCN | Active | Active |  | Active |  |  |  |  | 
CCCCCCCCCCCCCCCCS(=O)(=O)NCCCNCCCCNCCCN | Active | Active |  | Active |  |  |  | 1 | 
CCCCCCCCS(=O)(=O)NCCCNCCCNCCCCCCNCCCNCCCNS(=O)(=O)CCCCCCCC.Cl |  |  | inactive |  | inactive | Insoluble | Active | 60 | 
CCCCCCCCCCS(=O)(=O)NCCCNCCCCNCCCN | Active | Active |  | Active |  |  |  |  | 
CCCCCCCCS(=O)(=O)NCCCNCCCNCCCCNCCCN | Active | Active |  | Active |  |  |  |  | 
CCCCCCCCCCCCCCCCS(=O)(=O)NCCCNCCCNCCCCCCNCCCNCCCNS(=O)(=O)CCCCCCCCCCCCCCCC.Cl |  |  |  |  | inactive | Insoluble | Active | 60 | 
CCCCCCCCCCS(=O)(=O)NCCCNCCCNCCCCNCCCN | Active | Active |  | Active |  |  |  |  | 
POLYMYXIN B |  |  |  |  |  |  |  |  | Active
CCCCCCCCS(=O)(=O)NCCCNCCCCNCCCN | Active | Active |  | Active |  |  |  |  | 
CCCCCCCCCCCCCCCCS(=O)(=O)NCCCNCCCNCCCCNCCCN | Active | Active | Active | Active |  |  |  | 1 | 
CCCCCCCCCCCCS(=O)(=O)NCCCNCCCCNCCCN | Active | Active |  | Active |  |  |  |  | 
CCCCCCCCCCCCCCCCCCS(=O)(=O)NCCCNCCCCNCCCN | Active | Active |  | Active |  |  |  |  | 
CCCCCCCCCCCCCCCCCCS(=O)(=O)NCCCNCCCNCCCCCCNCCCNCCCNS(=O)(=O)CCCCCCCCCCCCCCCCCC.Cl |  |  |  |  | inactive | Insoluble | Active | 60 | 
